Sampled rows, rich in hits. Any-hit rate of the full collection: about 4.3%.
Dyrk1A ADPGlo = blocks rat Dyrk1A kinase activity; Q63470; ADP-Glo luminescence, NFATc1 peptide; inhibition, % at 12.5 µM; 0.43% of 310,000 active; AID 504441; in the data active = inhibition above about 50%;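 note: plate controls were vehicle with enzyme for no effect and no enzyme for full effect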
CAL PDZ FP-1 = inhibitors of human CAL PDZ peptide binding; Q9HD26; purified CAL PDZ, TMR-peptide fluorescence polarization, 1 h; inhibition, % at 20 µM; 0.02% of 330,000 active;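 active = highest replicate inhibition of at least 40%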;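 note: plate controls were DMSO neutral control wells for no effect and unlabeled competitor peptide control wells for full effect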
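Test system: purified CerCALP PDZ construct; Compound dosing: one concentration, 20 µM compound; Also added: TMR-labelled reporter peptide T*-PRC34 bound in PDZ groove; Read-out: inhibition from polarization loss; Controls: unlabelled peptide and DMSO controls; Signal: FP readout, S and P plane fluorescence; Incubation: 1 h at RT.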
CAL PDZ FP-2 = inhibitors of human CAL PDZ peptide binding | 0.92% of 300,000 active | Q9HD26 | AID 602252 | inhibition, % at 24.9 µM | purified CAL PDZ, TMR-peptide fluorescence polarization, 1 h;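 active = mean inhibition of at least 30% with at least half of replicates also reaching 30%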;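 note: 0% = DMSO neutral control and 100% = excess unlabeled competitor peptide PRC23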
ALR inh = human ALR oxidase inhibition via reduced H2O2; P55789; purified ALR, DTT oxidation, H2O2 HRP-luminol luminescence; inhibition, % (no concentration beside the values); 3.8% of 290,000 active;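 active = mean replicate inhibition above about 79%, with every replicate also reaching it, limit read from the data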
Target sequence (P55789 whole entry, looked up): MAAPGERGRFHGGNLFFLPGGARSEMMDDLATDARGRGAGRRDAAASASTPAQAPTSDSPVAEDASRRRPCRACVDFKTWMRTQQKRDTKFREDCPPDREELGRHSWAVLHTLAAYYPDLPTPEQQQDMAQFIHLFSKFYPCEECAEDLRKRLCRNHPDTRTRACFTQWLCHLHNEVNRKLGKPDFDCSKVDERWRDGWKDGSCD
Rtt109 HAT inh = inhibitors of Candida albicans Rtt109/Vps75 histone acetyltransferase. 0.16% of 330,000 active. purified Rtt109/Vps75, ThioGlo CoA-SH fluorescence, 4 h. AID 540336. inhibition, % at 34.9 µM;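 active = inhibition of at least 50% in every replicate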
Target sequence (Q5AAJ8 whole entry, looked up): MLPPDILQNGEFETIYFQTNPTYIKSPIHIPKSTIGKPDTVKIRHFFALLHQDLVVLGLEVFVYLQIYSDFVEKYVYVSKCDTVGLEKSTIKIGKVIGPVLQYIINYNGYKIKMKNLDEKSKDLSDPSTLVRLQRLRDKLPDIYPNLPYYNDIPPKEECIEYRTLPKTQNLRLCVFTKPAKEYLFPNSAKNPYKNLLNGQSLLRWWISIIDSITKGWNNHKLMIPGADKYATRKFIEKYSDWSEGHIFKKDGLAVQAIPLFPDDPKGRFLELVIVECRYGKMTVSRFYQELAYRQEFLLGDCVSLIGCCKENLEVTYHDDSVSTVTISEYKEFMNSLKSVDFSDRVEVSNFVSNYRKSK
Active calls of the source: *; / = not tested or not shown.

SMILES | Dyrk1A ADPGlo | CAL PDZ FP-1 | CAL PDZ FP-2 | ALR inh | Rtt109 HAT inh
Cc1c(C=O)c2ccccc2n1CC(=O)NC(C)c1ccccc1 (centres undefined) | -3.3 | 0.2 | 2.4 | -7.2 | -1.4
COc1ccc(NC(=O)NC2CCCCCCC2)cc1 | -5.0 | 0.2 | -2.8 | -0.7 | -2.1
CC1=C/C(=N\OS(=O)(=O)c2ccccc2)C(C)=CC1=O | -4.5 | -2.4 | 0.0 | 98.8* | -3.5
COc1ccc2c(c1)c(=O)oc1cc(O)ccc12 | 26.0 | -0.3 | -3.7 | -2.6 | 1.1
CN(C)c1ccc(CN(C(=O)c2cccs2)C2CCS(=O)(=O)C2)cc1 (centres undefined) | -10.0 | -4.4 | 1.7 | 93.1* | 24.1
CCCn1c(NCc2ccc3c(c2)OCO3)nc2ccccc21 | 0.4 | 0.9 | -2.6 | 96.5* | -0.1
Cc1nnc(SCC(=O)Nc2ccc3c(c2)OCO3)n(N)c1=O | / | -0.5 | 3.1 | 94.5* | 10.6
CCCOC(=O)c1c(NC(=O)CCC(=O)O)sc2c1CCCCC2 | 1.6 | -0.3 | -1.2 | 89.2* | -5.6
O=C(Cn1cccc1C(=O)c1ccccc1)NCc1ccc(F)cc1 | -2.0 | -0.8 | / | -1.8 | 6.9
Cc1nnsc1C(=O)N1CCCC(Nc2ccc(F)c(F)c2)C1 (centres undefined) | -4.7 | -0.8 | -0.8 | 14.5 | 0.9
COc1ccccc1CNS(=O)(=O)c1c(C)[nH]c(C)c1C(=O)N1CCCC1 | -1.3 | -0.6 | 11.2 | 26.0 | -1.5
Cc1[nH]c2ccccc2c1C(c1ccncc1)N1CCN(c2ccccn2)CC1 (centres undefined) | -3.9 | 0.2 | 5.1 | 32.1 | 11.7
Cc1cccc(N2CCN(C(=O)c3cccc(S(=O)(=O)N4CCCCC4)c3)CC2)c1C | 1.1 | -0.1 | 69.0* | -7.7 | 3.4
Cc1cccc(NCc2ccc(N(C)C)cc2)n1 | -2.3 | 0.7 | -2.4 | 82.4* | 4.5
O=C(CCN1C(=O)/C(=C/c2ccc(F)cc2)SC1=S)NNC(=O)c1ccncc1 | -3.0 | 1.7 | / | 0.5 | 2.3
Cc1nn(Cc2ccc(Cl)cc2Cl)c(C)c1NC(=O)CCl | 0.5 | -1.6 | 5.6 | 90.3* | 3.8
COc1ccc(-n2c(=O)/c(=C\c3cccs3)s/c2=C(/C#N)C(=O)N2CCN(C)CC2)cc1 | 5.3 | -2.4 | -1.0 | -4.6 | 7.0
COc1ccccc1CNS(=O)(=O)CCNCCc1ccccc1 | -1.9 | -0.4 | -1.8 | / | -1.5
COC1(OC)N=C(NC(=O)Nc2ccccc2)C2(C#N)C(c3ccccc3)C12C#N (centres undefined) | 0.5 | -0.2 | 0.2 | 98.8* | 2.0
C/C(=N\N1C(=O)CSC1=S)c1ccc(Br)cc1 | -2.4 | -1.5 | 43.8* | -29.5 | -6.9
O=S(=O)(Nc1ccncc1Cl)c1ccc2ccccc2c1 | 0.0 | 0.2 | -2.6 | -21.4 | 2.5
O=C(NNc1c2ccccc2nc2ccccc12)c1ccccc1Cl | -6.0 | 0.9 | -1.2 | -6.2 | -2.3
Cc1ccc(S(=O)(=O)N2CCN(S(C)(=O)=O)C2C)cc1 (centres undefined) | -4.1 | -4.1 | -1.8 | -17.4 | 2.5
Cc1ccccc1NC(=O)CN1C(=O)CSc2ccc(S(=O)(=O)N3CCCCC3)cc21 | / | -2.1 | -0.9 | / | 4.3
S=c1nc[nH]c2c1[nH]c1ccccc12 | 10.5 | 0.2 | -2.2 | 97.9* | 1.0
SMILES | Dyrk1A ADPGlo | CAL PDZ FP-1 | CAL PDZ FP-2 | ALR inh | Rtt109 HAT inh
O=C(CSc1nccn1-c1ccccc1)Nc1ccc2c(c1)OCO2 | -1.9 | / | -2.2 | / | 1.6
Cc1ccc(S(=O)(=O)N2CCCC(C(=O)O)C2)s1 (centres undefined) | -1.1 | -0.4 | 2.4 | 86.7* | 5.3
O=C(N/N=C/c1ccc(O)cc1)c1csc2c1CCCC2 | 6.1 | -1.0 | -13.4 | 98.7* | -2.0
O=C(Cn1cnc2ccccc21)N/N=C/c1cccnc1 | -2.5 | -1.1 | 2.7 | -25.1 | 0.3
O=C(CNC(=O)c1ccco1)OCC(=O)c1ccc(Cl)cc1 | 3.7 | -1.8 | -0.1 | / | /
CCOC(=O)Cc1csc(NC(=O)CSc2nc(-c3ccccc3)c(C#N)c(=O)[nH]2)n1 | -1.1 | -4.5 | -0.7 | 98.3* | -9.9
CC(=O)Nc1ccc(C(=O)CSc2nccc(=O)[nH]2)cc1 | 1.0 | 0.1 | 1.3 | 99.0* | -4.2
CN(Cc1ccccc1Cl)C(=O)C1CC(=O)N(c2ccc3c(c2)OCCO3)C1 (centres undefined) | 3.8 | -0.5 | -2.8 | / | -0.3
CN(C)C(=O)C1CCC(=O)N1Cc1cccs1 (centres undefined) | 15.5 | -1.3 | / | / | 3.9
Cc1cccc(N(Cc2cc(=O)[nH]c3ccccc23)C(=O)C(C)C)c1 | 5.6 | / | 35.0* | 4.1 | -4.4
CC(O)c1cccc(-c2ccc(CN3C[C@]4(CO)O[C@@H](CO)C[C@@H]4S3(=O)=O)cc2)c1 (some centres undefined) | 7.8 | -1.5 | 42.2* | / | 7.2
O=C(CSc1nccc(=O)[nH]1)Nc1ccc2c(c1)OCCO2 | 0.0 | -2.4 | -3.4 | 98.3* | 20.1
CCc1ccc(-c2nc(CS(=O)CC(=O)NCc3ccc4c(c3)OCO4)c(C)o2)cc1 (centres undefined) | 2.5 | -1.1 | -5.8 | 99.4* | -2.0
CCC(C)(C)NC(=O)/C=C/c1ccccc1[N+](=O)[O-] | / | -0.4 | -0.8 | 95.4* | 1.6
COc1cc(/C=C2\SC(=S)N(NC(=O)c3ccc(O)cc3)C2=O)ccc1O | -3.5 | -5.0 | -30.5 | 99.0* | 4.7
O=C(COC(=O)CSc1ccc2ccccc2c1)NC1CCCC1 | -0.8 | 0.5 | -3.2 | 99.6* | 2.3
CN(Cc1ccc(F)cc1)C(=O)CNC(=O)C1CCCCC1 | -4.3 | -2.0 | -3.1 | -7.1 | -0.3
Cc1cccc(-c2nc(CSc3nc4c(c(=O)[nH]3)CCC4)c(C)o2)c1 | 5.9 | -1.4 | / | 98.8* | 5.9
O=C(N/N=C/c1coc2ccc(Cl)cc2c1=O)c1ccc(O)cc1 | 1.4 | -4.3 | -2.5 | 97.9* | 11.2
O=S(=O)(/N=C(/Nc1cccc2ccccc12)c1ccccc1)c1ccc(F)cc1 | / | -2.2 | -2.5 | -4.8 | 21.2
Cn1c(SCC(=O)c2cc(Cl)c(Cl)s2)nnc1-c1ccco1 | 1.4 | -1.8 | / | 97.7* | 2.9
Cn1c(=O)c2c(O)c([N+](=O)[O-])c(=O)n(C)c2n(C)c1=O | 4.2 | -0.2 | / | -23.3 | -0.7
Cc1cccc(NC(=O)C2CCN(S(=O)(=O)c3c(C)noc3C)CC2)c1 | -0.5 | -3.2 | -4.5 | -2.7 | -6.0
O=C(O)CC(CC(=O)Nc1ccc(Oc2ccccc2)cc1)c1ccccc1 (centres undefined) | -3.8 | -0.9 | -1.5 | / | 6.7
Cc1cc(CNC(=O)COc2ccc(F)cc2Cl)cc(C)c1O | 0.3 | 0.2 | -2.8 | -2.9 | 5.5
SMILES | Dyrk1A ADPGlo | CAL PDZ FP-1 | CAL PDZ FP-2 | ALR inh | Rtt109 HAT inh
CC(C)OC(=O)c1cc(NC(=O)c2nn(C)cc2Br)cc(C(=O)OC(C)C)c1 | -2.8 | -1.2 | -1.6 | -15.4 | -6.2
CCOC(=O)c1nnc(-c2ccccc2)nc1Sc1ccccc1Cl | 2.3 | -1.1 | -2.9 | 97.3* | -4.1
CCN1C(=O)/C(=C2/C=CC=CN2C)SC1=S | / | -1.9 | -5.1 | 98.7* | -1.0
CSCC[C@H](NC(=O)[C@@H]1Cc2c([nH]c3ccccc23)C2c3ccccc3C(=O)N21)C(=O)NCC1CCCO1 (some centres undefined) | 2.7 | -0.4 | -1.4 | -2.7 | 21.4
CC(C)(C)OC(=O)C[C@@H]1C/C=C\C[C@H](CC(=O)N(CCO)Cc2ccccc2)C(=O)N2CCC[C@H]2COC1=O | 0.6 | -1.9 | -3.0 | -1.8 | 1.9
Cn1c(CNc2cccc(Cl)c2)nnc1SCC#N | -7.6 | -1.3 | -1.6 | 3.4 | 12.2

Screening results from PubChem.
